From ChEMBL document CHEMBL1154735, “A strategy to minimize reactive metabolite formation: discovery of (S)-4-(1-cyclopropyl-2-methoxyethyl)-6-[6-(difluoromethoxy)-2,5-dimethylpyridin-3-ylamino]-5-oxo-4,5-dihydropyrazine-2-carbonitrile as a potent, orally bioavailable corticotropin-releasing factor-1 receptor antagonist” (J Med Chem, 2009)
pIC50: −log10 of the molar value.

Assays:
[1] = Metabolic stability in human liver microsomes assessed as compound remaining at 3 uM after 10 mins by HPLC/UV/MS analysis; format: ADME, Microsome; conditions: read-out: Stability
[2] = Metabolic stability in rat liver microsomes assessed as compound remaining at 3 uM after 10 mins by HPLC/UV/MS analysis; format: ADME, Microsome; conditions: read-out: Stability
Method in brief: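 Pooled human or rat liver microsomes (1 mg/mL protein) with 3 μM compound and 1.3 mM NADPH in 100 mM sodium phosphate pH 7.4 at 37 °C; final 0.015% DMSO, 0.985% acetonitrile; stopped at 0 and 10 min, percent remaining by LC/MS/MS.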

[3] = Volume of distribution at steady state in Sprague-Dawley rat at 2 mg/kg, iv after 0.17 to 24 hrs by LC/MS/MS analysis; format: ADME, organism-based; set-up: dose 2 mg/kg, route intravenous; conditions: in vivo, read-out: Vdss
Method in brief: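 Sprague–Dawley rats (n = 3) dosed 2 mg/kg iv in PEG:ethanol 90:10 (v/v) at 1 mL/kg. Plasma stored at –20 °C and quantified by LC/MS/MS after acetonitrile precipitation with internal standard.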

[4] = Half life in Sprague-Dawley rat at 2 mg/kg, iv by LC/MS/MS analysis; format: ADME, organism-based; set-up: dose 2 mg/kg, route intravenous; conditions: in vivo
[5] = AUC in Sprague-Dawley rat at 10 mg/kg, po dosed as aqueous suspension of 1% polysorbate 80 in 0.5% methylcellulose after 0.25 to 24 hrs by LC/MS/MS analysis; format: ADME, organism-based; set-up: time upper 24 hr, time lower 0.25 hr, dose 10 mg/kg, route oral; conditions: in vivo
[6] = Cmax in Sprague-Dawley rat at 10 mg/kg, po dosed as aqueous suspension of 1% polysorbate 80 in 0.5% methylcellulose after 2 to 4 hrs by LC/MS/MS analysis; format: ADME, organism-based; set-up: dose 10 mg/kg, route oral; conditions: in vivo
Liver microsomes [7] = assay: Metabolic stability in NADPH-fortified human liver microsomes assessed as pyrazinone oxidation metabolite formation at 10 uM after 30 mins by HPLC/UV/MS analysis; format: ADME, Microsome; conditions: 0.5 h
Method in brief: (§1)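 Pooled rat or human liver microsomes 1 mg/mL, 10 μM substrate, 100 mM potassium phosphate pH 7.4, 37 °C, started with NADPH-regenerating system (1.3 mM NADP+, 3.3 mM glucose-6-phosphate, 3.3 mM MgCl2, 0.5 U/mL G6PDH); GSH 5 mM in trapping runs. Sampled 0 and 30 min, acetonitrile quench; abundance as UV peak area (330–340 nm) fraction of all drug-related components by HPLC/UV/MS.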

Liver microsomes [8] = assay: Metabolic stability in NADPH-fortified human liver microsomes assessed as GSH adduct formation at 10 uM after 30 mins by HPLC/UV/MS analysis; format: ADME, Microsome; conditions: 0.5 h; method in brief: as §1
[9] = Metabolic stability in NADPH-fortified rat liver microsomes assessed as parent compound remaining at 10 uM after 30 mins by HPLC/UV/MS analysis; format: ADME, Microsome; conditions: read-out: Stability; method in brief: as §1
Liver microsomes [10] = assay: Metabolic stability in NADPH-fortified rat liver microsomes assessed as pyrazinone oxidation metabolite formation at 10 uM after 30 mins by HPLC/UV/MS analysis; format: ADME, Microsome; conditions: 0.5 h; method in brief: as §1
[11] = Drug metabolism in bile duct cannulated Sprague-Dawley rat assessed as unchanged parent drug remaining in bile at 20 mg/kg, po after 24 hrs by HPLC/UV/MS analysis; format: ADME, organism-based; set-up: dose 20 mg/kg, route oral; conditions: read-out: Activity
Method in brief: (§2)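 Male Sprague–Dawley bile duct cannulated rats (n = 3) dosed orally at 20 mg/kg in PEG/ethanol 90:10; vehicle-dosed controls (n = 3). Bile and urine pooled over 0–24 h, acetonitrile-precipitated and profiled by HPLC/UV/MS (Hydro-RP column, PDA 200–550 nm, positive-ion full and data-dependent scans).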

[12] = Drug metabolism in bile duct cannulated Sprague-Dawley rat assessed as GSH adduct formation in urine at 20 mg/kg, po after 24 hrs by HPLC/UV/MS analysis; format: ADME, organism-based; set-up: dose 20 mg/kg, route oral; conditions: in vivo; method in brief: as §2
[13] = Displacement of [125I]sauvagine from CRF2 receptor in porcine choroid plexus homogenate by binding titration assay; format: tissue-based, Sus scrofa
Method in brief: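 Porcine choroid plexus homogenate; inhibition of [125I]-sauvagine binding measured in a titration format.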

Rattus norvegicus [14] = assay: Total plasma concentration in Sprague-Dawley rat at 3 mg/kg, po after 1 to 3 hrs by LC/MS/MS analysis; format: ADME, organism-based; set-up: dose 3 mg/kg, route oral; conditions: in vivo
Rattus norvegicus [15] = assay: Plasma free concentration in Sprague-Dawley rat at 0.56 mg/kg, po after 1 to 3 hrs by LC/MS/MS analysis; format: ADME, organism-based; set-up: dose 0.56 mg/kg, route oral; conditions: in vivo
Rattus norvegicus [16] = assay: Plasma free concentration in Sprague-Dawley rat at 1.8 mg/kg, po after 1 to 3 hrs by LC/MS/MS analysis; format: ADME, organism-based; set-up: dose 1.8 mg/kg, route oral; conditions: in vivo
Rattus norvegicus [17] = assay: Plasma free concentration in Sprague-Dawley rat at 3 mg/kg, po after 1 to 3 hrs by LC/MS/MS analysis; format: ADME, organism-based; set-up: dose 3 mg/kg, route oral; conditions: in vivo
Rattus norvegicus [18] = assay: Ex vivo receptor occupancy of CRF1 receptor in Sprague-Dawley rat brain parietal assessed as inhibition of [125I]sauvagine binding at 1 mg/kg, po after 90 mins by autoradiography; format: functional; conditions: 1.5 h
Rattus norvegicus [19] = assay: Ex vivo receptor occupancy of CRF1 receptor in Sprague-Dawley rat brain parietal assessed as inhibition of [125I]sauvagine binding at 1.8 mg/kg, po after 90 mins by autoradiography; format: functional; conditions: 1.5 h
Rattus norvegicus [20] = assay: Ex vivo receptor occupancy of CRF1 receptor in Sprague-Dawley rat brain parietal assessed as inhibition of [125I]sauvagine binding at 3 mg/kg, po after 90 mins by autoradiography; format: functional; conditions: 1.5 h
Rattus norvegicus [21] = assay: Anxiolytic activity in Sprague-Dawley rat assessed as decrease in exit latency at 0.56 mg/kg, po after 60 mins by defensive withdrawal test relative to control; format: functional; set-up: scale not given: the % may be the effect or the level left
Method in brief: (§3)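 Rats placed in a darkened chamber within an open illuminated field; time to emerge measured 60 min after oral dosing (0.56–3 mg/kg), n = 8; percent decrease in exit latency versus vehicle-treated animals, p < 0.05 significance.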

Rattus norvegicus [22] = assay: Anxiolytic activity in Sprague-Dawley rat assessed as decrease in exit latency at 1 mg/kg, po after 60 mins by defensive withdrawal test relative to control; format: functional; set-up: scale not given: the % may be the effect or the level left; method in brief: as §3
Rattus norvegicus [23] = assay: Anxiolytic activity in Sprague-Dawley rat assessed as decrease in exit latency at 3 mg/kg, po after 60 mins by defensive withdrawal test relative to control; format: functional; set-up: scale not given: the % may be the effect or the level left; method in brief: as §3
[24] = AUC in Beagle dog at 3 mg/kg, po dosed as aqueous suspension of Labrafil M 1944CS/DMAC/polysorbate 80, 85:10:5 (v/v) after 0.25 to 24 hrs by LC/MS/MS analysis; format: ADME, organism-based, Canis lupus familiaris; set-up: time upper 24 hr, time lower 0.25 hr, dose 3 mg/kg, route oral; conditions: plasma
Method in brief: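 Oral solution dosing at 3 mg/kg in Labrafil M 1944CS/DMAC/polysorbate 80, 85:10:5 (v/v), at 1 mL/kg, in fasted male beagle dogs (n = 2). Samples were acetonitrile-precipitated with internal standard and measured by LC/MS/MS using selected reaction monitoring in positive ion mode.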

[25] = Cmax in Beagle dog at 3 mg/kg, po dosed as aqueous suspension of Labrafil M 1944CS/DMAC/polysorbate 80, 85:10:5 (v/v) after 2 to 4 hrs by LC/MS/MS analysis; format: ADME, organism-based, Canis lupus familiaris; set-up: dose 3 mg/kg, route oral; conditions: in vivo
Method in brief: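 Fasted male beagle dogs dosed orally at 1 mL/kg: 2 mg/kg as 0.2% polysorbate 80 in 0.5% methylcellulose suspension (n = 4) or 3 mg/kg in Labrafil M 1944CS/DMAC/polysorbate 80 85:10:5 (n = 2). Femoral vein blood 0.25–24 h; plasma by LC/MS/MS.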

Rattus norvegicus [26] = assay: Toxicity in Sprague-Dawley rat at 20 mg/kg after 2 weeks; format: organism-based; set-up: dose 20 mg/kg; conditions: in vivo, 336 h
Rattus norvegicus [27] = assay: Toxicity in Sprague-Dawley rat at 175 mg/kg after 2 weeks; format: organism-based; set-up: dose 175 mg/kg; conditions: in vivo, 336 h

- remaining at 10 min, 3 µM [1]: 74%
- remaining at 10 min, 3 µM [2]: 70%
- Vd [3]: 11 L/kg
- half-life [4]: 9.3 h
- AUC [5]: 4.1 µM·h
- Cmax [6]: 860 nM
- Activity (Liver microsomes [7]): < 1%
- Activity (Liver microsomes [8]): 1%
- remaining at 0.5 h, 10 µM [9]: 82%
- Activity (Liver microsomes [10]): < 1%
- dose excreted at 24 h [11]: 3%
- Activity [12]: 0.1%
- pIC50 [13]: < 5.00
- concentration (Rattus norvegicus [14]): 140 nM
- Cp(f) (Rattus norvegicus [15]): 0.84 nM
- Cp(f) (Rattus norvegicus [16]): 2.9 nM
- Cp(f) (Rattus norvegicus [17]): 5 nM
- AUC [24]: 17 µM·h
- Cmax [25]: 1400 nM
Structure (SMILES): COC[C@H](C1CC1)n1cc(C#N)nc(Nc2cc(C)c(OC(F)F)nc2C)c1=O
- inhibition in vivo at 1 mg/kg (Rattus norvegicus [18]): 43%
- inhibition in vivo at 1.8 mg/kg (Rattus norvegicus [19]): 71%
- inhibition in vivo at 3 mg/kg (Rattus norvegicus [20]): 80%
- Activity (Rattus norvegicus [21]): 7%
- Activity (Rattus norvegicus [22]): 28%
- Activity (Rattus norvegicus [23]): 56%
- Activity (Rattus norvegicus [26]): Non-toxic
- Activity (Rattus norvegicus [27]): Non-toxic
